In ChEMBL document CHEMBL1128250, “Structure-activity studies of 2,3,4,4a,5,9b-hexahydroindeno[1,2-c]pyridines as antispermatogenic agents for male contraception” (1995):
Several values for one entry are separate records, joined by “and”; a condition that tells them apart may be missing. Equal values may be shown once.

Tests used:
Mus musculus [1] = assay: Tested for its effect on mouse testes weight 3 days after single oral dose (90 mg/kg); format: functional, Testis
How it was run: (§1)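 CD-1 outbred Swiss albino male mice, 5 per dose, single gavage on day 0 at 10 mL/kg. Vehicle was 0.15 M acetate buffer pH 5, ethanol/Tween-20/water (3:7:90), or 1% Tween-20 in water. CO2 euthanasia 72 h later. Testes weighed and histologically scored (spermatogenic index 0–6). Values are % reduction versus the assay's vehicle control. Positive control was 30 mg/kg of the parent compound. Significance by Dunnett's one-tailed t-test, p < 0.05.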

Mus musculus [2] = assay: Effect on left testes body weight single oral dose of 10 mg/kg was given and the change after 14 hr of dosing was observed.; format: functional, Testis
How it was run: (§2)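 Male CD-1 outbred Swiss albino mice, single oral gavage in acetate buffer pH 5 (10 mL/kg), 3, 10 or 30 mg/kg, plus vehicle control. Killed on day 1, 3 or 14 after dosing (times are days, not hours). Testes removed, right and left weighed separately, sectioned for histology and scored on a 0–6 spermatogenic index. Body weight change recorded. Mean ± SEM, n = 5; p < 0.05 versus control.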

Mus musculus [3] = assay: Effect on spermatogenic index single oral dose of 30 mg/kg was given and the change after 1 hr of dosing was observed.; format: functional; how it was run: as §2
Mus musculus [4] = assay: Tested for its effect on mouse testes weight 3 days after single oral dose (1 mg/kg); format: functional, Testis; how it was run: as §1
Mus musculus [5] = assay: tested for its effect on testes weight 3 days after single sub cutaneous dose (10 mg/kg); format: functional, Testis
How it was run: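 CD-1 male mice, 5/dose, injected subcutaneously once (10 mL/kg) on day 0 in ethanol/Tween-20/water (3:7:90); vehicle and positive controls included. Killed by CO2 after 72 h; testes weighed and sectioned, with histology scored as a 0–6 spermatogenic index. Both read-outs given as % reduction from control; Dunnett's one-tailed t-test.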

Mus musculus [6] = assay: Effect on left testes body weight single oral dose of 10 mg/kg was given and the change after 1 h of dosing was observed.; format: functional, Testis; how it was run: as §2
Mus musculus [7] = assay: Effect on right testes weight single oral dose of 10 mg/kg was given and the change after 3 hr of dosing was observed.; format: functional, Testis; how it was run: as §2
Mus musculus [8] = assay: Effect on right testes weight single oral dose of 30 mg/kg was given and the change after 14 hr of dosing was observed.; format: functional, Testis; how it was run: as §2
Mus musculus [9] = assay: Effect on spermatogenic index single oral dose of 3 mg/kg was given and the change after 14 hr of dosing was observed; format: functional; how it was run: as §2
Mus musculus [10] = assay: Effect on right testes weight after 1 hr of dosing was observed.; format: functional, Testis; how it was run: as §2
Mus musculus [11] = assay: Tested for its effect on mouse testes weight 3 days after single oral dose (30 mg/kg); format: functional, Testis; how it was run: as §1
Mus musculus [12] = assay: Tested for its effect on spermatogenic index 3 days after single oral dose (10 mg/kg); format: functional
How it was run: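 Male CD-1 (ICR) mice, 7 weeks old on arrival, 5 per dose, single gavage of 10 mL/kg on day 0. Vehicle was 0.15 M acetate buffer pH 5, ethanol/Tween-20/water 3:7:90, or 1% Tween-20. Mice were killed with CO2 at 72 h and testes weighed and scored for spermatogenic index (0–6 scale). Results are % reduction versus the vehicle control. Dunnett's one-tailed t-test.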

Mus musculus [13] = assay: Tested for its effect on mouse testes weight 3 days after single sub cutaneous (10 mg/kg); format: functional, Testis
How it was run: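 CD-1 outbred Swiss albino male mice, 5 per dose, single subcutaneous injection on day 0 at 10 mL/kg in ethanol/Tween-20/water (3:7:90). Killed 72 h later. Testes weighed and scored for spermatogenic index (0–6). Results are % reduction versus vehicle control. Each assay included a 30 mg/kg positive control. Dunnett's one-tailed t-test, p < 0.05. Oral versus sc route compared by ANOVA.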

Mus musculus [14] = assay: Tested for its effect on testes weight 3 days after single oral dose (90 mg/kg); format: functional, Testis; how it was run: as §1
Mus musculus [15] = assay: Effect on right testes body weight single oral dose of 10 mg/kg was given and the change after 14 h of dosing was observed.; format: functional, Testis; how it was run: as §2
Mus musculus [16] = assay: Effect on spermatogenic index single oral dose of 30 mg/kg was given and the change after 3 hr of dosing was observed.; format: functional; how it was run: as §2
Mus musculus [17] = assay: Effect on right testes weight single oral dose of 3 mg/kg was given and the change after 3 hr of dosing was observed.; format: functional, Testis; how it was run: as §2

CCN1CC[C@H]2[C@H](c3ccc(C)cc3)c3cc(C)ccc3[C@H]2C1.Cl
Reduction (Mus musculus [1]): 10% | Testes weight (Mus musculus [2]): 101.6 mg | Spermatogenic index (Mus musculus [3]): 4.4 | Reduction (Mus musculus [4]): 11% | Reduction (Mus musculus [5]): 12% | Testes weight (Mus musculus [6]): 88.5 mg | Spermatogenic index (Mus musculus [7]): 5.1 | Testes weight (Mus musculus [7]): 112.3 mg | Testes weight (Mus musculus [8]): 49.4 mg and 47.1 mg | Spermatogenic index (Mus musculus [9]): 6 | Change in body weight (Mus musculus [10]): 3.22 g | Reduction (Mus musculus [11]): 24% | Reduction (Mus musculus [12]): 31% | Reduction (Mus musculus [13]): -3% | Reduction (Mus musculus [14]): 4% | Testes weight (Mus musculus [15]): 104.8 mg | Spermatogenic index (Mus musculus [16]): 3 | Testes weight (Mus musculus [17]): 112.6 mg
